A selection: hits, their analogues and other compounds. The true share with any hit is near 2%.
CHRM5 PAM – positive allosteric modulators of human muscarinic M5 receptor; AID 624038; 360,000 tested, 0.3% active; CHO-K1 hM5, Fluo-8 calcium, ACh EC20 PAM; 0% = ACh EC20, 100% = ACh EC100; activation, % at 3 µM; P08912;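 active means activation above the run cutoff, the mean activation of all test compounds plus 3 SD, cut at about 18% in these data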
Target sequence (P08912 whole entry, looked up): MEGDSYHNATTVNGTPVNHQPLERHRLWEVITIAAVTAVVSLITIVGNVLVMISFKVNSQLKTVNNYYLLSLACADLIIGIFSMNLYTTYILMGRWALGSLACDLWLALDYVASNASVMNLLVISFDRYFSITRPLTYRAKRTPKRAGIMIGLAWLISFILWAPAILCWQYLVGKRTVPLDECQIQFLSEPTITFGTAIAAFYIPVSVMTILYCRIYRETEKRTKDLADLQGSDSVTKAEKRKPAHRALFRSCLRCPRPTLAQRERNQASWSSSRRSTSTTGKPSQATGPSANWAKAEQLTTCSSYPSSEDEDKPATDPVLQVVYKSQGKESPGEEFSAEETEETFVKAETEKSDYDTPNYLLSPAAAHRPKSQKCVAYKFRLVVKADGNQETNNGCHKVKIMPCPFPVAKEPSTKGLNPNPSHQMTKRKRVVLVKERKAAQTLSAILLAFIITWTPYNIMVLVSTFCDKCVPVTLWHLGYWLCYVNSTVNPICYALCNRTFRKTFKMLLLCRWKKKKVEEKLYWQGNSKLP
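Assay system: CHO-K1 hM5 cells. Also added: acetylcholine at EC20 concentration, added after compound. Dosing: 3 µM, single dose. Times: compound preincubation 140 s before EC20 acetylcholine addition. Signal: Fluo-8 calcium fluorescence. Measure: % activation relative to EC20 and EC100 ACh responses. Repeats: singlicate, one well per test compound.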
M5 antag – antagonists of human muscarinic M5 receptor (CHRM5); P08912; CHO-hM5 cells, Fluo-8 calcium fluorescence, ACh EC80; inhibition, % at 3 µM; 360,000 tested, 0.59% active; AID 624040;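 active means inhibition above a per-plate cutoff, the mean of that plate's test compounds plus 3 SD, cut at about 27% in these data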;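 further: 0% = acetylcholine EC80 with DMSO and 100% = DMSO without agonist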
CHRM1 antagonist – blocks human M1 muscarinic receptor; P11229; CHO-K1 hM1, Fluo-8 calcium fluorescence, ACh EC80 antagonist; inhibition, % at 3 µM; 360,000 tested, 1.3% active; AID 588852;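 active means percent inhibition above its own plate's cutoff, namely the mean of that plate's compound wells plus 3 SD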;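 further: peak over basal fluorescence ratio during 140 s after agonist addition; 0% = ACh EC80 plus DMSO and 100% = DMSO alone without agonist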
M1 PAM – human CHRM1 positive allosteric modulation | AID 588819 | 360,000 tested, 0.088% active | CHO-K1 hM1, Fluo-8 calcium fluorescence, ACh EC20; 0% = ACh EC20, 100% = maximal ACh | activation, % at 3 µM | P11229; in the data active means activation above about 19%, passing the limit was not always enough
M1 ag – human M1 muscarinic receptor agonism; P11229; CHO-K1 hM1, Fluo-8 calcium fluorescence, agonist mode; 0% DMSO, 100% acetylcholine EC100; activation, % at 3 µM; 360,000 tested, 0.33% active;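 active means activation above the run's mean compound activation plus 3 SD, cut at about 16% in these data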;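 further: peak over basal fluorescence ratio within a 140 s kinetic read after compound addition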
CHRM5 agonist – CHRM5 agonism in calcium assay; P08912; CHO-K1 hM5 cells, Fluo-8 calcium fluorescence; 0% DMSO wells, 100% maximal acetylcholine response; activation, % at 3 µM; 360,000 tested, 0.19% active;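 active means activation above the run's mean over test compounds plus 3 SD, cut at about 23% in these data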;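 further: signal is peak over basal fluorescence ratio across the kinetic read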
* hit, by the source's call; . = not tested or not shown; ! = not confirmed by another sample.

SMILES	CHRM5 PAM	M5 antag	CHRM1 antagonist	M1 PAM	M1 ag	CHRM5 agonist
CC(C)(C)c1ccc(CC(=O)N2CCC2(C)C(=O)Nc2cnc3ccccc3c2)cc1 (centres undefined)	-17	24	36*	-21	0	5
CCC(C(=O)Nc1cc(Cl)ccc1OC)c1ccccc1 (centres undefined)	19*	-11	-18	16	-9	-4
CCOC(=O)N1CCN(C(=O)c2ccc(N(Cc3ccccc3Cl)S(C)(=O)=O)cc2)CC1	4	-4	-5	32*	3	0
COC(=O)[C@@]12C[C@@H](CC(=O)NCCC(C)C)C(=O)N(Cc3ccccc3)C1=CCC(C)(C)C2	-1	3	.	.	.	-2
O=C(Nc1cccc(C(=O)O)c1)/C(=C/c1ccc2c(c1)OCO2)NC(=O)c1cccc(Br)c1	-13	28*	-1	2	-5	0
COc1ccc(C)cc1Nc1n[n+](-c2ccccc2)c(-c2c(OC)ccc3ccccc23)s1	-31	27*	31*	-18	-2	-2
Cc1n(Cc2ccccc2)c2ccccc2[n+]1Cc1ccccc1	-11	28*	17	-13	-9	-17
COC(=O)c1sc(NC(=O)c2cc(-c3ccccc3)nc3ccccc23)c(C#N)c1C	-5	6	9	-8	5	8
CC(=O)C1=CCC(c2ccc(C)cc2)N(S(=O)(=O)c2ccc(Cl)cc2)C1 (centres undefined)	-12	14	-1	-8	-4	-4
O=C1Nc2ccc(Br)cc2/C1=N\N=C\C1=C(N2CCOCC2)C(=C/c2ccccc2)/CC1	-4	12	18	-10	-3	3
COC(=O)C[C@@H]1C=C[C@@H](NS(=O)(=O)c2ccccc2OC)[C@@H](CO)O1	-7	5	.	.	.	0
CN(C)c1cc[n+](CC(=O)c2ccc(-c3ccccc3)cc2)cc1	-19	20	42*	-30	-11	-10
CC1(C(=O)NS(=O)(=O)c2cccc(C#N)c2)CCN1C(=O)c1ccc(C2CCCCC2)cc1 (centres undefined)	0	0	-7	5	-2	1
COc1ccccc1N1CCN(C(=O)c2cccc3c(=O)c(C)c(-c4ccccc4)oc23)CC1	-19	12	14	-22	0	26*
COc1cc(OC)cc(C(=O)Nc2nc(CC(=O)NCc3ccc(F)cc3)cs2)c1	-25	15	18	-8	-3	1
Nc1[nH]c(C(=O)c2ccccc2)c(-c2ccc(Br)cc2)c1C(=O)c1ccc(Br)cc1	13	-9	.	.	.	7
COc1cc2ccccc2cc1C(=O)Nc1ccc(Cc2ccncc2)cc1	-17	16	30*	-16	-1	-1
CCOc1cc(OCC)cc(C(=O)N2CCC[C@H]2C(=O)N2CCC[C@H]2C(=O)NCc2ccccn2)c1	2	-7	.	.	.	1
Cn1c2nc(=O)n(-c3ccccc3)c(=O)c-2nc2c1CCCC2	0	1	-11	4	1	1
COC(=O)c1sccc1S(=O)(=O)Nc1ccc(C(O)(C(F)(F)F)C(F)(F)F)cc1	-20	27	39*	-33	66*	69*
COc1ccc(Cn2nnnc2C(CC(C)C)N2CCC(C(N)=O)CC2)cc1 (centres undefined)	21*	-2	-4	11	-12	-3
CC(=O)Nc1ccc(C(=O)N2CCCCC2c2cc(C(=O)N3CCOCC3)no2)cc1 (centres undefined)	-2	15	-5	-2	-2	2
CC(=O)c1ccccc1OCCOCCOc1ccccc1C(C)=O	-12	9	4	-9	-6	6
CCN(CC)CC#CCC(O)(c1ccccc1)c1ccc(Br)cc1 (centres undefined)	-17	11	92*	-23	-4	-8
CCCS(=O)(=O)NC(=O)C1(C)CCCN(C(=O)c2cc(F)cc(F)c2)C1 (centres undefined)	0	2	-10	4	-2	-1
SMILES	CHRM5 PAM	M5 antag	CHRM1 antagonist	M1 PAM	M1 ag	CHRM5 agonist
CC(C)NC(=O)C1(C)CCN1C(=O)c1ccccc1 (centres undefined)	3	3	-7	5	0	0
CCN1C(=O)[C@H]2[C@@H](c3ccc(C(F)(F)F)cc3)N[C@]3(CCCN(Cc4ccccc4)C3=O)[C@H]2C1=O	2	-1	11	-3	-4	0
CCc1nc2c(OCc3ccc(C#N)cc3)cccn2c1N(C)C(=O)c1ccc(C)cc1	-3	2	-4	-8	-8	-3
CN1CCN(CCC=C2c3ccccc3Sc3ccc(S(=O)(=O)N(C)C)cc32)CC1	-9	7	-13	-9	-3	2
Cc1ccc(C(=O)C2CCN(C(=S)NCCCOC(C)C)CC2)cc1	23*	-17	-8	15	0	7
CCCCN1C(=O)C(CC(=O)NCCN2CCOCC2)CC(C(=O)N(CC)CC)=C1C (centres undefined)	1	-1	18	-9	-4	2
COc1ccc(NC(=O)C2(C)CCCN(C(C)C)C2)cc1OC (centres undefined)	2	-10	-33	34*	2	1
Cc1cc(-n2[nH]c(C)c(C)c2=O)nc(-c2ccccc2O)n1	37*	42*	-3	3	-2	0
Oc1ccc(N=Nc2ccc3c(c2)OCCO3)c2ncccc12	-35	36*	32*	-12	12	28*
CCOC(=O)C1CCC(CNCc2ccc(Cl)cc2)CC1 (centres undefined)	-15	21	45*	-20	-10	-7
Clc1cccc(CN2CCC(Cc3ccccc3)CC2)c1	-19	0	11	-16	-10	-6
CCOC(=O)c1c(NC(=O)c2cc3n(n2)C(C(F)(F)F)CC(c2ccccc2)N3)sc(C)c1C (centres undefined)	1	0	10	-3	-2	-1
CCn1c(C)cc2c(c1=O)C(c1ccc3c(c1)OCO3)C(C#N)=C(N)O2 (centres undefined)	-23	19	66*	-34	-15	-8
O=C(CN1CCN(c2ccccn2)CC1)Nc1ccccc1C(=O)Nc1ccccc1	-15	7	17	-1	2	4
CCCS(=O)(=O)NC(=O)C1(C)CCN(C(=O)Cc2ccc(F)cc2)C1 (centres undefined)	-1	3	-17	9	1	0
CC(C)(C)OC(=O)CC[C@@H](C(=O)NCCCCCCCCCCC(=O)N1CCN(C(=O)OC(C)(C)C)CC1)n1cc(CCCCCNC(=O)OC(C)(C)C)nn1	8	-13	-5	20	6	6
COc1ccc(-c2sc3cc4c(cc3c2-c2ccc(OCCN3CCCCC3)cc2)OCO4)cc1	3	-6	-4	1	-4	-2
COc1cc(C)c(CN2CCN(S(=O)(=O)c3ccc(Cl)s3)CC2)cc1OC	-14	1	-4	-1	-5	-2
